The subject of data set [1] is Trypanosoma brucei brucei. Nature of the data set: Ratio of IC50 for bloodstream forms of Trypanosoma brucei brucei overexpressing type I nitroreductase in absence of tetracycline to IC50 for bloodstream forms of Trypanosoma brucei brucei overexpressing type I nitroreductase in presence of tetracycline. In kind it is functional.
Data set [2] deals with Trypanosoma brucei brucei. As to the kind of experiment: Antimicrobial activity against bloodstream forms of Trypanosoma brucei brucei assessed as reduction in cell viability after 3 days by alamar blue assay. In kind it is functional, organism-based. The conditions noted are these: 72 h.
Data set [3] in a line: Selectivity index, ratio of IC50 for rat L6 cells to IC50 for amastigote forms of Trypanosoma cruzi Tulahuen C4.
The next data set relates to L6. Nature of the data set: Cytotoxicity against rat L6 cells assessed as cell viability. In kind it is cell-based.
A further data set has as its system Leishmania donovani. Nature of the data set: Antileishmanial activity against axenic amastigote forms of Leishmania donovani MHOM/ET/67/L82 assessed as inhibition of growth. In kind it is functional, organism-based. A digest of the protocol:
(§1)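 Parasite growth assay run in 96-well format per an earlier protocol. Dose–response curves were constructed, and the 50% growth-inhibitory concentration was calculated by linear regression from the sigmoidal dose–inhibition curves.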

Data set [4] has as its system Trypanosoma brucei rhodesiense. Nature of the data set: Antitrypanosomal activity against bloodstream trypomastigote forms of Trypanosoma brucei rhodesiense STIB 900 assessed as inhibition of growth. In kind it is functional, organism-based. A digest of the protocol:
as §1

Data set [5] has as its system Trypanosoma cruzi. As to the kind of experiment: Activity of histidine tagged recombinant Trypanosoma cruzi type 1 nitroreductase assessed as NADH oxidation at 100 uM by spectrophotometry method. Summed up: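 Purified recombinant T. cruzi type I nitroreductase, prepared and assayed per earlier work. Specific activity expressed as NADH oxidized per min per mg protein.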

In data set [6] the test system is Trypanosoma brucei brucei. As to the kind of experiment: Activity of histidine tagged recombinant Trypanosoma brucei brucei type 1 nitroreductase assessed as NADH oxidation at 100 uM by spectrophotometry method. A digest of the protocol: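 Purified recombinant his-tagged T. b. brucei type I nitroreductase. Each nitrotriazole substrate at 100 µM with NADH at 100 µM. NADH oxidation followed spectrophotometrically at 340 nm. Specific activity expressed as nmol NADH oxidized per min per mg enzyme.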

In data set [7] the test system is Trypanosoma brucei brucei. As to the kind of experiment: Antimicrobial activity against bloodstream forms of Trypanosoma brucei brucei overexpressing type I nitroreductase assessed as reduction in cell viability after 3 days by alamar blue assay in absence of tetracycline. In kind it is functional, organism-based. The conditions noted are these: 72 h.
Data set [8] can be described thus: Selectivity index, ratio of IC50 for rat L6 cells to IC50 for amastigote forms of Leishmania donovani MHOM/ET/67/L82.
In the next data set the test system is Mus musculus. Nature of the data set: Toxicity in Balb/c mouse infected with firefly luciferase expressing trypamastigote forms of transgenic Trypanosoma cruzi Y at 15 mg/kg/day, ip dosed for 10 days. The conditions noted are these: in vivo, 240 h. Type of data set: organism-based.
Data set [9] concerns Trypanosoma cruzi. Nature of the data set: Antichagasic activity against amastigote forms of Trypanosoma cruzi Tulahuen C4 assessed as inhibition of growth. In kind it is functional, organism-based. Summed up: as §1
The nature of data set [10]: Selectivity index, ratio of IC50 for rat L6 cells to IC50 for bloodstream trypomastigote forms of Trypanosoma brucei rhodesiense STIB 900.
In data set [11] the test system is Trypanosoma brucei brucei. As to the kind of experiment: Antimicrobial activity against bloodstream forms of Trypanosoma brucei brucei overexpressing type I nitroreductase assessed as reduction in cell viability after 3 days by alamar blue assay in presence of tetracycline. Type of data set: functional, organism-based. The conditions noted are these: 72 h. (In general: Resazurin is reduced to fluorescent resorufin, in cell work by metabolically active cells.)

Data set [12] has as its system Trypanosoma cruzi. Nature of the data set: Antichagasic activity against firefly luciferase expressing trypamastigote forms of transgenic Trypanosoma cruzi Y infected in Balb/c mouse assessed as reduction in parasite level at 15 mg/kg/day, ip dosed for 10 days by luciferase reporter gene assay. The conditions noted are these: 240 h. Type of data set: functional. Summed up: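 Balb/c mice were infected with luciferase-expressing T. cruzi Y trypomastigotes and imaged at baseline after i.p. D-luciferin 150 mg/kg in PBS. Ratio = post-treatment / pre-treatment luciferase signal per animal; group mean ± SD.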

Another data set deals with Cytochrome P450 2D6 (Homo sapiens, UniProt P10635). As to the kind of experiment: Inhibition of CYP2D6 in human Liver microsomes after 5 mins by LC-MS/MS method.
Cytochrome P450 2D6, sequence (P10635 whole entry): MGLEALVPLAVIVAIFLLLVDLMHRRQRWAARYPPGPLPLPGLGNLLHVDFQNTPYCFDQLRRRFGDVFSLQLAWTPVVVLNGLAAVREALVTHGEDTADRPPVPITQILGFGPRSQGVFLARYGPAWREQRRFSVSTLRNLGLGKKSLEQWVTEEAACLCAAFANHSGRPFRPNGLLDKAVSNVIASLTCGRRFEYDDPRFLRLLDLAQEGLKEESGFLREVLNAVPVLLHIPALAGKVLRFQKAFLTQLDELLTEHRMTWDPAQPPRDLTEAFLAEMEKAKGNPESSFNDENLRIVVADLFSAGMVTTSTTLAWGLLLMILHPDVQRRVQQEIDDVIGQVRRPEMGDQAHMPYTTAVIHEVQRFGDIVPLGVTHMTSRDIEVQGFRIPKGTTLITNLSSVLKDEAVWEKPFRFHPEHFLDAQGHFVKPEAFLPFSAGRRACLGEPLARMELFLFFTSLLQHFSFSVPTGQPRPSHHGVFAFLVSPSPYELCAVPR
A short description of data set [13]: Efflux ratio of permeability from basolateral to apical side over apical to basolateral side in human Caco2 cells after 2 hrs by LC-MS/MS method. The conditions noted are these: Caco-2.
The target of the next data set is Cytochrome P450 2C19 (Homo sapiens, UniProt P33261). Nature of the data set: Inhibition of CYP2C19 in human Liver microsomes after 35 mins by LC-MS/MS method.
Cytochrome P450 2C19, sequence (P33261 whole entry): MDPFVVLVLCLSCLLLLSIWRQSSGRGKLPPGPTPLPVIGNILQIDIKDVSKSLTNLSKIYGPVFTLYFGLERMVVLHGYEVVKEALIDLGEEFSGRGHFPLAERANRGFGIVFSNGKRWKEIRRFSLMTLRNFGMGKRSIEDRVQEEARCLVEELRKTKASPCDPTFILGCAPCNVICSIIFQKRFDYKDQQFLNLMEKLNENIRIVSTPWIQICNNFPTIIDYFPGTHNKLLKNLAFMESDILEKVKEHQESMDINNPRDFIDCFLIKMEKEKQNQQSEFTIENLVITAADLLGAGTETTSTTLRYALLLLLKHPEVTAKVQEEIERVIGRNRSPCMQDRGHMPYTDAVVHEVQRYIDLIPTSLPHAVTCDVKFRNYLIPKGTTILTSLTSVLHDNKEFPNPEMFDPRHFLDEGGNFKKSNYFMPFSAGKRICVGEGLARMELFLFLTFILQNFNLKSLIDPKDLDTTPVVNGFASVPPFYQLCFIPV
A further data set concerns the target Cytochrome P450 3A4 (Homo sapiens, UniProt P08684). Nature of the data set: Inhibition of CYP3A4 in human Liver microsomes after 5 mins by LC-MS/MS method. For orientation: Microsomes from liver hold many membrane-bound enzymes, among them those of drug oxidation.
For a further data set, the target named is T1, Cytochrome P450 2C8 (Homo sapiens, UniProt P10632).
T1 sequence (P10632 whole entry): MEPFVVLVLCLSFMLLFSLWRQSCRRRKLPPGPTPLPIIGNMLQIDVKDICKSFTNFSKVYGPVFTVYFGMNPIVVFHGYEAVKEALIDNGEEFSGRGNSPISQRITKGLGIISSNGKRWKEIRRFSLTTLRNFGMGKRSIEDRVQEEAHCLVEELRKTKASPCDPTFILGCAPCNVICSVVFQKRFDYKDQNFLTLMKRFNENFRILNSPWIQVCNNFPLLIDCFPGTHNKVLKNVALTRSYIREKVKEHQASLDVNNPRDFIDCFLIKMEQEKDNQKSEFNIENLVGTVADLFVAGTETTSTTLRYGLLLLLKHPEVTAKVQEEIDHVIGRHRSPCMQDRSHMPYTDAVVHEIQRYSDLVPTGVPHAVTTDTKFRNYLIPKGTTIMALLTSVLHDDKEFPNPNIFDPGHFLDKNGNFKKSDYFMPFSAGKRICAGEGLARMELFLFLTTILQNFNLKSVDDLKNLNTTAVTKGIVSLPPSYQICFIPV
As to the kind of experiment: Inhibition of CYP2C8 in human Liver microsomes after 5 mins by LC-MS/MS method.

The next data set addresses Cytochrome P450 2C9 (Homo sapiens, UniProt P11712). Nature of the data set: Inhibition of CYP2C9 in human Liver microsomes after 5 mins by LC-MS/MS method.

Broadly, the IC50 is the point on the concentration scale where inhibition reaches its midpoint. Usually inhibition in vivo stands for the percentage by which the read-out fell short of the control. The term efflux ratio denotes a quotient of directional permeabilities that is used to spot active efflux.

Cytochrome P450 2C9, sequence (P11712 whole entry): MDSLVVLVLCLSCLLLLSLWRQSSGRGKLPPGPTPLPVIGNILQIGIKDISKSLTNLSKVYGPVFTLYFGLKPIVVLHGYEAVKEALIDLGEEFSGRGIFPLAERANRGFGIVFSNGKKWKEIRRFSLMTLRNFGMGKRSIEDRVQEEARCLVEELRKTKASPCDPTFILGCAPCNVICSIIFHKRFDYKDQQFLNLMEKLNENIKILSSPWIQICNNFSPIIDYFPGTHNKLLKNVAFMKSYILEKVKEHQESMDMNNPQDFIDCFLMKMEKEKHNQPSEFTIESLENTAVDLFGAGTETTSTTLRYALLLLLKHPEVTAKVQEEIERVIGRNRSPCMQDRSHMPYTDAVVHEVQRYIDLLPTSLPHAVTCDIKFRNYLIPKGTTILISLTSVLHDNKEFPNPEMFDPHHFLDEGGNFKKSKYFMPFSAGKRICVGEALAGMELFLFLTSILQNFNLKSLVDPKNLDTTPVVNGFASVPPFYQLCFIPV
Cytochrome P450 3A4, sequence (P08684 whole entry): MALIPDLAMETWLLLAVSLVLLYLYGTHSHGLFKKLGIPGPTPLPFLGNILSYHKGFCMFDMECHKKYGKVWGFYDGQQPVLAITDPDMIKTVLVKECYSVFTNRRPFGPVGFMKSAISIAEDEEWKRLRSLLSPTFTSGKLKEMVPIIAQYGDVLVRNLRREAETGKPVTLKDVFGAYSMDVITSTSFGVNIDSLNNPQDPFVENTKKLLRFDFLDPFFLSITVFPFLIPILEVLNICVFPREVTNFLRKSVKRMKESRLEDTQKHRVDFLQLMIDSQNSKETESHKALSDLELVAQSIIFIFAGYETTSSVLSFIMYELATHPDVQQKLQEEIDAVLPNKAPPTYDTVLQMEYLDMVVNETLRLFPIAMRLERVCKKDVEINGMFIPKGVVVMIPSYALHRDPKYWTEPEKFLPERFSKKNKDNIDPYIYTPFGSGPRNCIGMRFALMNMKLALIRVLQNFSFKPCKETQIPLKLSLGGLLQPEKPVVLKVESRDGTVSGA

As to `O=C(Cn1cnc([N+](=O)[O-])n1)N1CCN(c2ccc(Cl)c(Cl)c2)CC1`, in data set [1], the “Ratio IC50” value came out at 12.3. For the same compound, the IC50 in data set [2] is 4.73 µM; in the data set with L6, 108 µM; in the data set on Leishmania donovani, 1.22 µM; in [4], 4.48 µM; in data set [7], 7.97 µM; in the data set on Trypanosoma cruzi [9], 0.169 µM. In [11], the half-maximal inhibitory concentration (IC50) came to 0.65 µM. The selectivity ratio in data set [3] (L6 cells) turned out to be 641; in [8] (L6 cells), 89; in [10] (L6 cells) it was 24. Moreover, the Activity was 753 nmol/min/mg in the data set on Trypanosoma cruzi [5], 2320 nmol/min/mg in [6] and “Non-toxic” in the data set with Mus musculus. Also, the inhibition in vivo at 15 mg/kg/day in the data set with Trypanosoma cruzi [12] turned out to be 77%.

As to `O=C(Cn1cnc([N+](=O)[O-])n1)N1CCN(Cc2ccc(Cl)c(Cl)c2)CC1`, in [1], the “Ratio IC50” value came out at 7.2. The IC50 in [2] was 3.59 µM; at Cytochrome P450 2D6, above 20 µM; on Cytochrome P450 2C19 it was above 20 µM; in the data set on L6, 59.9 µM; in the data set with Leishmania donovani it was 8.13 µM; at Cytochrome P450 3A4 it was above 20 µM. For the same compound, the IC50 was above 20 µM on Cytochrome P450 2C8; 0.231 µM in data set [4]; 4.13 µM in data set [7]; 0.298 µM with Trypanosoma cruzi [9]; 0.58 µM in [11]; above 20 µM against Cytochrome P450 2C9. Further, the efflux ratio at 2 h in [13] stood at 0.91. The selectivity ratio is 201 in data set [3] (l6), 7.36 in [8] (l6) and 260 in data set [10] (l6). For the same compound, the figures for the Activity (in the data set with Trypanosoma cruzi [5]; in data set [6]) were 745 nmol/min/mg and 3730 nmol/min/mg, respectively.
